The values that follow come from ChEMBL document CHEMBL1132381, “Pyrrolidine-3-carboxylic acids as endothelin antagonists. 4. Side chain conformational restriction leads to ET(B) selectivity” (J Med Chem, 1999).

System in the first data set: not listed separately
Kind of data set: Compound was evaluated for the biological half-life when administered through intravenous route. The format is ADME, organism-based. Conditions: in vivo.
For the molecule `CCc1cccc(CC)c1NC(=O)CN1C[C@H](c2ccc3c(c2)OCO3)[C@@H](C(=O)O)[C@@H]1c1ccc(OCCOC)cc1` (stereo in doubt; 39), the half-life was 2.6 h.

On to `CCOc1ccc([C@H]2[C@H](C(=O)O)[C@@H](c3ccc4c(c3)OCO4)CN2CC(=O)Nc2c(CC)cccc2CC)cc1` (stereo in doubt; 37), for which the half-life is 3.1 h.

Another data set deals with CHO. Kind of data set: Antagonistic activity was measured by ET receptor mediated hydrolysis of inositol phosphates. The data set is classed as functional, cell-based. Conditions: Cricetulus griseus. In outline: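 Inositol phosphate hydrolysis in human ETB-transfected CHO cells. Confluent cells labeled with 5 μCi/well [3H]myoinositol, then held 60 min at 37 °C in HEPES saline buffer with protease inhibitors and 10 mM LiCl. Compounds added, then 1 nM ET-1 challenge for 30 min at 37 °C. Total inositol phosphates measured; agonist activity assessed in the same run.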
Consider `CCOc1ccc([C@H]2[C@H](C(=O)O)[C@@H](c3ccc4c(c3)OCO4)CN2CC(=O)Nc2c(CC)cccc2CC)cc1` (stereo in doubt; 37), for which the IC50 was found to be 7.9 nM.

A further data set concerns the target T1, Endothelin receptor type B (Homo sapiens, UniProt P24530).
T1 sequence (P24530 whole entry): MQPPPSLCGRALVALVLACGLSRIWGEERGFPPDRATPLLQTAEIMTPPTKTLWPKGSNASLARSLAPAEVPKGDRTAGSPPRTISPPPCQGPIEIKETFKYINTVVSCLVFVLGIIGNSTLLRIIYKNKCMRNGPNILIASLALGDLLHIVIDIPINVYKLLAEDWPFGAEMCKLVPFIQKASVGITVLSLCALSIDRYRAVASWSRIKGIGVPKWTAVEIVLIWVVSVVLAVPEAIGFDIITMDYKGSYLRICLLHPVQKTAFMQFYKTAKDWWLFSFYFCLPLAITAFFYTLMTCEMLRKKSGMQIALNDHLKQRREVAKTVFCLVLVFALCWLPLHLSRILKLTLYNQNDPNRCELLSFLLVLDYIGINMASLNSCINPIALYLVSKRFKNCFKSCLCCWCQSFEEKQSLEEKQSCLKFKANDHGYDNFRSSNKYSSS
The experiment in a line: Binding affinity towards human Endothelin B receptor (hET -B).
Conditions: not given
The molecule `CCc1cccc(CC)c1NC(=O)CN1C[C@H](c2ccc3c(c2)OCO3)[C@@H](C(=O)O)[C@@H]1c1ccc(CCOC)cc1` displayed an IC50 of 3.8 nM.

Molecule `COc1ccc([C@H]2[C@H](C(=O)O)[C@@H](c3ccc4c(c3)OCO4)CN2CC(=O)Nc2c(C)cccc2C)cc1` came in with an IC50 of 16 nM.

Turning to `CCc1cccc(OC)c1NC(=O)CN1C[C@H](c2ccc3c(c2)OCO3)[C@@H](C(=O)O)[C@@H]1c1ccc(OC)cc1`, the IC50 worked out at 5.8 nM.

As for `CCCc1cccc(CC)c1NC(=O)CN1C[C@H](c2ccc3c(c2)OCO3)[C@@H](C(=O)O)[C@@H]1c1ccc(OC)cc1`, the IC50 was 82 nM.

`COc1ccc([C@H]2[C@H](C(=O)O)[C@@H](c3ccc4c(c3)OCO4)CN2CC(=O)Nc2ccc(C)c(C)c2)cc1` registered an IC50 of 830 nM.

In the case of `CCCOc1ccc([C@H]2[C@H](C(=O)O)[C@@H](c3ccc4c(c3)OCO4)CN2CC(=O)Nc2c(CC)cccc2CC)cc1` (stereo in doubt; 32) [A-192621], the IC50 amounted to 12 nM.

`CCCc1cccc(CCC)c1NC(=O)CN1C[C@H](c2ccc3c(c2)OCO3)[C@@H](C(=O)O)[C@@H]1c1ccc(OC)cc1` yielded an IC50 of 460 nM.

Molecule `CCc1cccc(CC)c1NC(=O)CN1C[C@H](c2ccc3c(c2)OCO3)[C@@H](C(=O)O)[C@@H]1c1ccc(OC(C)C)cc1` returned an IC50 of 6.9 nM.

In turn, `COc1ccc([C@H]2[C@H](C(=O)O)[C@@H](c3ccc4c(c3)OCO4)CN2CC(=O)Nc2c(Br)cccc2Br)cc1` displayed an IC50 of 10 nM.

`COc1ccc([C@H]2[C@H](C(=O)O)[C@@H](c3ccc4c(c3)OCO4)CN2CC(=O)Nc2c(C(C)C)cccc2C(C)C)cc1`: the IC50 is 26 nM.

Molecule `CCc1cc(F)cc(CC)c1NC(=O)CN1C[C@H](c2ccc3c(c2)OCO3)[C@@H](C(=O)O)[C@@H]1c1ccc(OC)cc1` yielded an IC50 of 0.8 nM.

Consider `CCc1cc(CC)c(NC(=O)CN2C[C@H](c3ccc4c(c3)OCO4)[C@@H](C(=O)O)[C@@H]2c2ccc(OC)cc2)c(CC)c1`, for which the IC50 stood at 1.5 nM.

The molecule `CCc1cccc(CC)c1N(C)C(=O)CN1C[C@H](c2ccc3c(c2)OCO3)[C@@H](C(=O)O)[C@@H]1c1ccc(OC)cc1` showed an IC50 of 600 nM.

With `CCc1cccc(CC)c1NC(=O)CN1C[C@H](c2ccc3c(c2)OCO3)[C@@H](C(=O)O)[C@@H]1c1ccc(OC)cc1` (stereo in doubt; 19), the IC50 was found to be 1.4 nM.

Consider `CCc1cccc(CC)c1NC(=O)CN1C[C@H](c2ccc3c(c2)OCO3)[C@@H](C(=O)O)[C@@H]1c1ccc(OCCOC)cc1` (stereo in doubt; 39), for which the IC50 came to 0.85 nM.

Take `COc1ccc([C@H]2[C@H](C(=O)O)[C@@H](c3ccc4c(c3)OCO4)CN2CC(=O)Nc2c(C)cccc2C(C)C)cc1`: the IC50 is 20 nM.

`CCOc1ccc([C@H]2[C@H](C(=O)O)[C@@H](c3ccc4c(c3)OCO4)CN2CC(=O)Nc2c(CC)cccc2CC)cc1` (stereo in doubt; 37) gave an IC50 of 1.2 nM.

The target of a further data set is T2, Endothelin-1 receptor (Homo sapiens, UniProt P25101).
T2 sequence (P25101 whole entry): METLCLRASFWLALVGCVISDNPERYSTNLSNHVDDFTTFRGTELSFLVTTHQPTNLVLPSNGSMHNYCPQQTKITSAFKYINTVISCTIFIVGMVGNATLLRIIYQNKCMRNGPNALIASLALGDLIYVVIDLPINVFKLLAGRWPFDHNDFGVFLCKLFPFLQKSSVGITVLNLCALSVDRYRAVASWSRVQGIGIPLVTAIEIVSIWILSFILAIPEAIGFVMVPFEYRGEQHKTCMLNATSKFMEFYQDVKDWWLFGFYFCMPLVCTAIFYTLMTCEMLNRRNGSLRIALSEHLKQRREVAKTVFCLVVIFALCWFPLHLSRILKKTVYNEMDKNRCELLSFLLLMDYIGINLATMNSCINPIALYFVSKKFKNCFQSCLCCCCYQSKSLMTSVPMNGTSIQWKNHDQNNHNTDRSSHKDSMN
Kind of data set: Binding affinity towards human Endothelin A receptor (hET -A).
Conditions: not given
On to `CCc1cccc(CC)c1NC(=O)CN1C[C@H](c2ccc3c(c2)OCO3)[C@@H](C(=O)O)[C@@H]1c1ccc(CCOC)cc1`, for which the IC50 was determined as 11000 nM.

In the case of `COc1ccc([C@H]2[C@H](C(=O)O)[C@@H](c3ccc4c(c3)OCO4)CN2CC(=O)Nc2c(C)cccc2C)cc1`, the IC50 worked out at 33 nM.

`CCc1cccc(OC)c1NC(=O)CN1C[C@H](c2ccc3c(c2)OCO3)[C@@H](C(=O)O)[C@@H]1c1ccc(OC)cc1` displayed an IC50 of 200 nM.

As for `CCCc1cccc(CC)c1NC(=O)CN1C[C@H](c2ccc3c(c2)OCO3)[C@@H](C(=O)O)[C@@H]1c1ccc(OC)cc1`, the IC50 was 15 nM.

In the case of `COc1ccc([C@H]2[C@H](C(=O)O)[C@@H](c3ccc4c(c3)OCO4)CN2CC(=O)Nc2ccc(C)c(C)c2)cc1`, the IC50 was 50 nM.

Turning to `CCCOc1ccc([C@H]2[C@H](C(=O)O)[C@@H](c3ccc4c(c3)OCO4)CN2CC(=O)Nc2c(CC)cccc2CC)cc1` (stereo in doubt; 32) [A-192621], the IC50 worked out at 9900 nM.

Molecule `CCCc1cccc(CCC)c1NC(=O)CN1C[C@H](c2ccc3c(c2)OCO3)[C@@H](C(=O)O)[C@@H]1c1ccc(OC)cc1` displayed an IC50 of 12 nM.

With `CCc1cccc(CC)c1NC(=O)CN1C[C@H](c2ccc3c(c2)OCO3)[C@@H](C(=O)O)[C@@H]1c1ccc(OC(C)C)cc1`, the half-inhibitory concentration (IC50) came to 1500 nM.

For `COc1ccc([C@H]2[C@H](C(=O)O)[C@@H](c3ccc4c(c3)OCO4)CN2CC(=O)Nc2c(Br)cccc2Br)cc1`, the IC50 turned out to be 61 nM.

Turning to `COc1ccc([C@H]2[C@H](C(=O)O)[C@@H](c3ccc4c(c3)OCO4)CN2CC(=O)Nc2c(C(C)C)cccc2C(C)C)cc1`, the IC50 stood at 920 nM.

`CCc1cc(F)cc(CC)c1NC(=O)CN1C[C@H](c2ccc3c(c2)OCO3)[C@@H](C(=O)O)[C@@H]1c1ccc(OC)cc1` yielded an IC50 of 22 nM.

For `CCc1cc(CC)c(NC(=O)CN2C[C@H](c3ccc4c(c3)OCO4)[C@@H](C(=O)O)[C@@H]2c2ccc(OC)cc2)c(CC)c1`, the IC50 turned out to be 10 nM.

In turn, `CCc1cccc(CC)c1N(C)C(=O)CN1C[C@H](c2ccc3c(c2)OCO3)[C@@H](C(=O)O)[C@@H]1c1ccc(OC)cc1` registered an IC50 of 190 nM.

`CCc1cccc(CC)c1NC(=O)CN1C[C@H](c2ccc3c(c2)OCO3)[C@@H](C(=O)O)[C@@H]1c1ccc(OC)cc1` (stereo in doubt; 19): the IC50 was found to be 45 nM.

Take `CCc1cccc(CC)c1NC(=O)CN1C[C@H](c2ccc3c(c2)OCO3)[C@@H](C(=O)O)[C@@H]1c1ccc(OCCOC)cc1` (stereo in doubt; 39): the IC50 stood at 3700 nM.

In the case of `COc1ccc([C@H]2[C@H](C(=O)O)[C@@H](c3ccc4c(c3)OCO4)CN2CC(=O)Nc2c(C)cccc2C(C)C)cc1`, the IC50 stood at 100 nM.

`CCOc1ccc([C@H]2[C@H](C(=O)O)[C@@H](c3ccc4c(c3)OCO4)CN2CC(=O)Nc2c(CC)cccc2CC)cc1` (stereo in doubt; 37): the IC50 was found to be 340 nM.

The target in a further data set is Endothelin receptor, ET-A/ET-B (Homo sapiens) (UniProt P24530+P25101). The experiment in a line: Ratio of binding affinity towards hETA to hETB. The format is protein assay.
Conditions: not given
An outline of the steps:
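Ratio of IC50 values from two CHO membrane binding assays. Both run 3 h at 25 °C over 11 concentrations, 10^-10 to 10^-5 M, in duplicate, with at least 2 determinations each.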
Consider `CCc1cccc(CC)c1NC(=O)CN1C[C@H](c2ccc3c(c2)OCO3)[C@@H](C(=O)O)[C@@H]1c1ccc(CCOC)cc1`, for which the Ratio was 3000.

Regarding `COc1ccc([C@H]2[C@H](C(=O)O)[C@@H](c3ccc4c(c3)OCO4)CN2CC(=O)Nc2c(C)cccc2C)cc1`, the Ratio is 2.

For the molecule `CCc1cccc(OC)c1NC(=O)CN1C[C@H](c2ccc3c(c2)OCO3)[C@@H](C(=O)O)[C@@H]1c1ccc(OC)cc1`, the Ratio is 34.

`CCCc1cccc(CC)c1NC(=O)CN1C[C@H](c2ccc3c(c2)OCO3)[C@@H](C(=O)O)[C@@H]1c1ccc(OC)cc1`: the Ratio worked out at 0.2.

For the molecule `COc1ccc([C@H]2[C@H](C(=O)O)[C@@H](c3ccc4c(c3)OCO4)CN2CC(=O)Nc2ccc(C)c(C)c2)cc1`, the Ratio stood at 0.06.

As for `CCCc1cccc(CCC)c1NC(=O)CN1C[C@H](c2ccc3c(c2)OCO3)[C@@H](C(=O)O)[C@@H]1c1ccc(OC)cc1`, the Ratio is 0.03.

As to `CCc1cccc(CC)c1NC(=O)CN1C[C@H](c2ccc3c(c2)OCO3)[C@@H](C(=O)O)[C@@H]1c1ccc(OC(C)C)cc1`, the Ratio was 220.

In the case of `COc1ccc([C@H]2[C@H](C(=O)O)[C@@H](c3ccc4c(c3)OCO4)CN2CC(=O)Nc2c(Br)cccc2Br)cc1`, the Ratio amounted to 6.

With `COc1ccc([C@H]2[C@H](C(=O)O)[C@@H](c3ccc4c(c3)OCO4)CN2CC(=O)Nc2c(C(C)C)cccc2C(C)C)cc1`, the Ratio is 35.

Regarding `CCc1cc(F)cc(CC)c1NC(=O)CN1C[C@H](c2ccc3c(c2)OCO3)[C@@H](C(=O)O)[C@@H]1c1ccc(OC)cc1`, the Ratio is 24.

On to `CCc1cc(CC)c(NC(=O)CN2C[C@H](c3ccc4c(c3)OCO4)[C@@H](C(=O)O)[C@@H]2c2ccc(OC)cc2)c(CC)c1`, for which the Ratio turned out to be 7.

Regarding `CCc1cccc(CC)c1N(C)C(=O)CN1C[C@H](c2ccc3c(c2)OCO3)[C@@H](C(=O)O)[C@@H]1c1ccc(OC)cc1`, the Ratio turned out to be 0.3.

`COc1ccc([C@H]2[C@H](C(=O)O)[C@@H](c3ccc4c(c3)OCO4)CN2CC(=O)Nc2c(C)cccc2C(C)C)cc1`: the Ratio turned out to be 5.

System in another data set: not listed separately
The experiment in a line: Oral bioavailability in rat. Conditions: in vivo.
The molecule `CCOc1ccc([C@H]2[C@H](C(=O)O)[C@@H](c3ccc4c(c3)OCO4)CN2CC(=O)Nc2c(CC)cccc2CC)cc1` (stereo in doubt; 37) registered a bioavailability of 37%.

System in the next data set: not listed separately
The experiment in a line: Compound was evaluated for area under curve when administered through oral route to rat. As to conditions: in vivo.
As for `CCc1cccc(CC)c1NC(=O)CN1C[C@H](c2ccc3c(c2)OCO3)[C@@H](C(=O)O)[C@@H]1c1ccc(OCCOC)cc1` (stereo in doubt; 39), the AUC came out at 650 ng·h/mL.

In the case of `CCOc1ccc([C@H]2[C@H](C(=O)O)[C@@H](c3ccc4c(c3)OCO4)CN2CC(=O)Nc2c(CC)cccc2CC)cc1` (stereo in doubt; 37), the AUC was 3400 ng·h/mL.
